Source: ChEMBL document CHEMBL1821641, “Synthesis and biological evaluation of 1-substituted-3(5)-(6-methylpyridin-2-yl)-4-(quinoxalin-6-yl)pyrazoles as transforming growth factor-β type 1 receptor kinase inhibitors” (Eur J Med Chem, 2011)

Tests used:
TGF-beta receptor type-1 = molecular target: T1, TGF-beta receptor type-1 (Homo sapiens, UniProt P36897); assay: Inhibition of human recombinant GST-fused ALK5 expressed in insect Sf9 cells using casein as substrate by radiometric kinase assay
T1 sequence (P36897 whole entry): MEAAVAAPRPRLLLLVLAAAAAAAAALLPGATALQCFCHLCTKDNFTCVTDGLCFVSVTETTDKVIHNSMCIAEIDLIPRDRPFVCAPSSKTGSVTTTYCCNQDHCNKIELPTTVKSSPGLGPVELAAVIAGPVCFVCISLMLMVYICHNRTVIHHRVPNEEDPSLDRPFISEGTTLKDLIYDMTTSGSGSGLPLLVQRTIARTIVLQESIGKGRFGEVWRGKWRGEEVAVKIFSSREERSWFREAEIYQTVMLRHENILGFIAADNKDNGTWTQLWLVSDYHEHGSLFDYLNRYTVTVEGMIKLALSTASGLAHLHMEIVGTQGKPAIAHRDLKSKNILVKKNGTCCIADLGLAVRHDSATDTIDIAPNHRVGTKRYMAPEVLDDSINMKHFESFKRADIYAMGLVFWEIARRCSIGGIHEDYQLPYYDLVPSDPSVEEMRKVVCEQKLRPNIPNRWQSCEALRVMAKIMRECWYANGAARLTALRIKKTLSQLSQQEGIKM

[1] = molecular target: Mitogen-activated protein kinase 14 (Homo sapiens, UniProt Q16539); assay: Inhibition of human recombinant p38alpha expressed in Escherichia coli using ATF2 as substrate by radiometric kinase assay
Homo sapiens = organism: Homo sapiens; assay: Selectivity index, ratio of IC50 for human recombinant p38alpha to IC50 for human recombinant ALK5
Procedure, shortened: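 Ratio of IC50 values from two radiometric (33P) protein kinase assays run by a contract lab. ALK5 assay: human recombinant GST-fusion kinase domain expressed in Sf9 cells via baculovirus, with casein as substrate. p38α assay: untagged human recombinant enzyme expressed in E. coli and Ni-agarose purified, with ATF2 as substrate, tested up to 1 μM. Index = IC50 p38α / IC50 ALK5.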

[2] = Chemical stability of compound; type: physicochemical

Sequence of Mitogen-activated protein kinase 14 (Q16539 whole entry): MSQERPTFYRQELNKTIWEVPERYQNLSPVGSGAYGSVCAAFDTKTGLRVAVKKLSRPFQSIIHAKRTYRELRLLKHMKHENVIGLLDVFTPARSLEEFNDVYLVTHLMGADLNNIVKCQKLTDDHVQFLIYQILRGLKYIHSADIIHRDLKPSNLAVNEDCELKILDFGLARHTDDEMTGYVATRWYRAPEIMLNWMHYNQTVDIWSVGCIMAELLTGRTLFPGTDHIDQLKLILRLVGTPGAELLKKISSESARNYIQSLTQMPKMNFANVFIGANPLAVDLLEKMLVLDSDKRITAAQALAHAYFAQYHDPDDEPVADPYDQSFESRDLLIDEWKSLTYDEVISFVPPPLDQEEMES

IC50 (TGF-beta receptor type-1) [nM]	IC50 [1] [nM]	Ratio IC50 (Homo sapiens)	Stability [2]	Compound
> 1000	> 1000			Cc1cccc(-c2c(-c3ccc4nc(C)c(C)nc4c3)cnn2CC(=O)Nc2cccc(C#N)c2)n1
143	> 1000	> 7		Cc1cccc(-c2c(-c3ccc4nccnc4c3)cnn2CC(=O)Nc2ccccc2)n1
13	> 1000	> 77	Stable	Cc1cccc(-c2nn(CC(=S)Nc3ccccc3)cc2-c2ccc3nccnc3c2)n1
> 1000	> 1000			Cc1cccc(-c2nn(CC(=S)Nc3cccc(C#N)c3)cc2-c2ccc3nc(C)c(C)nc3c2)n1
> 1000	> 1000			Cc1cccc(-c2nn(CC(=O)Nc3cccc(C#N)c3)cc2-c2ccc3nc(C)c(C)nc3c2)n1
48	> 1000	> 21		Cc1cccc(-c2nn(CC(=O)Nc3cccc(C(N)=O)c3)cc2-c2ccc3nccnc3c2)n1
		28		Cc1cccc(-c2[nH]c(Cc3cccc(C(N)=O)c3)nc2-c2ccc3nccnc3c2)n1
> 1000	> 1000			Cc1cccc(-c2c(-c3ccc4nc(C)c(C)nc4c3)cnn2CC(=O)Nc2ccccc2)n1

Continued, compound first:

Compound	IC50 (TGF-beta receptor type-1) [nM]	IC50 [1] [nM]	Ratio IC50 (Homo sapiens)	Stability [2]
Cc1cccc(-c2nn(CC(=O)Nc3ccccc3)cc2-c2ccc3nc(C)c(C)nc3c2)n1	> 1000	> 1000		
Cc1cccc(-c2nn(CC(=S)Nc3cccc(C#N)c3)cc2-c2ccc3nccnc3c2)n1	26	> 1000	> 38	
Cc1cccc(-c2c(-c3ccc4nccnc4c3)cnn2CC(=O)Nc2cccc(C#N)c2)n1	737	> 1000	> 1	
Cc1cccc(-c2nn(CC(=O)Nc3cccc(C#N)c3)cc2-c2ccc3nccnc3c2)n1	153	> 1000	> 7	
Cc1cccc(-c2nn(CC(=O)Nc3cccc(C(N)=O)c3)cc2-c2ccc3nc(C)c(C)nc3c2)n1	> 1000	> 1000		
Cc1cccc(-c2nn(CCC(=O)Nc3cccc(C#N)c3)cc2-c2ccc3nc(C)c(C)nc3c2)n1	> 1000	> 1000		
Cc1cccc(-c2nn(CCC(=O)Nc3ccccc3)cc2-c2ccc3nccnc3c2)n1	82	> 1000	> 12	
Cc1cccc(-c2nn(CC(=S)Nc3ccccc3)cc2-c2ccc3nc(C)c(C)nc3c2)n1	> 1000	> 1000		
Cc1cccc(-c2nn(CC(=O)Nc3ccccc3)cc2-c2ccc3nccnc3c2)n1	38	> 1000	> 26	
